From ChEMBL document CHEMBL1122270, “N-(4-substituted-thiazolyl)oxamic acid derivatives, a new series of potent, orally active antiallergy agents” (1983)

Columns and labels:
Type in all cases: functional
[1] = tested on: Rattus norvegicus; test: Antiallergic activity by rat passive cutaneous anaphylaxis (PCA) assay when administered per orally; settings: po
Method in brief: (§1)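 Rats were passively sensitized intradermally with diluted reaginic anti-ovalbumin serum 24 h before challenge. Compound was suspended in 1% acacia and dosed by oral feeding needle at 1 mL/kg. After 20-30 min, rats were challenged with 0.02 mg ovalbumin in 0.5 mL 2% Evans Blue. Blued areas were measured 30 min after challenge. Six rats per dose; ED50 is 50% area reduction from control, with 95% confidence limits.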

[2] = tested on: Rattus norvegicus; test: antiallergic activity by rat passive cutaneous anaphylaxis (PCA) assay when administered iv
Method in brief: (§2)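 Male rats sensitized by id injection of diluted rat anti-ovalbumin reaginic serum (0.1 mL each side of shaved back). 24 h later, compound in saline was mixed with 5 mg ovalbumin in 0.5 mL 2% Evans Blue and given iv at 1 mL/kg. Blued-spot diameters were read 30 min later. Six rats per group; ED50 is 50% area reduction versus control, with 95% confidence limits.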

[3] = tested on: Rattus norvegicus; test: Antiallergic activity by rat passive cutaneous anaphylaxis (PCA) assay when administered per orally;value ranges between (0.7-1.6); settings: po; method in brief: as §1
[4] = tested on: Rattus norvegicus; test: Antiallergic activity by rat passive cutaneous anaphylaxis (PCA) assay when administered iv;value ranges between (0.01-0.04.); method in brief: as §2
[5] = tested on: Rattus norvegicus; test: Antiallergic activity by rat passive cutaneous anaphylaxis (PCA) assay when administered per orally;value ranges between (1.3-23).; settings: po; method in brief: as §1
[6] = tested on: Rattus norvegicus; test: Antiallergic activity by rat passive cutaneous anaphylaxis (PCA) assay when administered per orally;value ranges between (1.0-6.6).; settings: po; method in brief: as §1
[7] = tested on: Rattus norvegicus; test: Antiallergic activity by rat passive cutaneous anaphylaxis (PCA) assay when administered perorally; value ranges between […]; settings: po; method in brief: as §1
[8] = tested on: Rattus norvegicus; test: Antiallergic activity by rat passive cutaneous anaphylaxis (PCA) assay when administered per orally;value ranges between (4.67-21.77); settings: po; method in brief: as §1
[9] = tested on: Rattus norvegicus; test: Antiallergic activity by rat passive cutaneous anaphylaxis (PCA) assay when administered perorally; settings: po; method in brief: as §1
[10] = tested on: Rattus norvegicus; test: Antiallergic activity by rat passive cutaneous anaphylaxis (PCA) assay when administered per orally;value ranges between (0.91-5.2); settings: po; method in brief: as §1
[11] = tested on: Rattus norvegicus; test: Antiallergic activity by rat passive cutaneous anaphylaxis (PCA) assay when administered per orally;value ranges between (3.44-9.04); settings: po; method in brief: as §1
[12] = tested on: Rattus norvegicus; test: Antiallergic activity by rat passive cutaneous anaphylaxis (PCA) assay when administered per orally;value ranges between (1.02-2.15).; settings: po; method in brief: as §1
[13] = tested on: Rattus norvegicus; test: Antiallergic activity by rat passive cutaneous anaphylaxis (PCA) assay when administered per orally;value ranges between( 0.5-2.9).; settings: po; method in brief: as §1
[14] = tested on: Rattus norvegicus; test: Antiallergic activity by rat passive cutaneous anaphylaxis (PCA) assay when administered per orally;value ranges between (0.18-1.48).; settings: po; method in brief: as §1

Structure (SMILES)	ED50 [1] [mg/kg]	other results
CCOC(=O)C(=O)Nc1nc(-c2cccc(OC)c2)cs1	~20	–
CCOC(=O)C(=O)Nc1nc(-c2ccc(N3CCOCC3)cc2)cs1	> 100	–
COc1ccccc1-c1csc(NC(=O)C(=O)O)n1	–	ED50 [2]: > 1 mg/kg
O=C(O)C(=O)Nc1nc(-c2ccc(O)cc2)cs1	> 3	ED50 [2]: ~0.1 mg/kg
CCOC(=O)C(=O)Nc1nc(-c2ccc(O)cc2)cs1	~15	–
CCOC(=O)C(=O)Nc1nc(-c2ccccn2)cs1	~10	–
CCOC(=O)C(=O)Nc1nc(-c2ccc(Sc3ccccc3)cc2)cs1	> 3	–
CN(C)c1ccc(-c2csc(NC(=O)C(=O)O)n2)cc1	–	ED50 [3]: 1.1 mg/kg; ED50 [4]: 0.02 mg/kg
Cc1cc(C)c(-c2csc(NC(=O)C(=O)O)n2)c(O)c1.NCCO	> 10	–
CCOC(=O)C(=O)Nc1nc(-c2ccccc2OC)cs1	> 30	ED50 [2]: ~1 mg/kg
O=C(O)C(=O)Nc1ncc(-c2ccccc2)s1	–	ED50 [2]: ~0.3 mg/kg; ED50 [5]: 4.03 mg/kg
CCOC(=O)C(=O)Nc1nc(-c2ccc([N+](=O)[O-])cc2)cs1	> 100	–
CCOC(=O)C(=O)Nc1ncc(-c2ccccc2)s1	~10	–
NCCO.O=C(O)C(=O)Nc1nc(-c2cccc(O)c2)cs1	3	ED50 [2]: ~0.1 mg/kg
CCOC(=O)C(=O)Nc1nc(-c2ccc(Oc3ccccc3)cc2)cs1	> 30	–
CCOC(=O)C(=O)Nc1nc(-c2ccc(O)c(C(C)=O)c2)cs1	–	ED50 [6]: 2.6 mg/kg
CCOC(=O)C(=O)Nc1nc(-c2ccccc2O)cs1	–	ED50 [7]: 8.2 mg/kg
CCOC(=O)C(=O)Nc1nc(C)c(C)s1	> 10	–
CCOC(=O)c1ccc(-c2csc(NC(=O)C(=O)OC)n2)cc1	> 10	–
CCOC(=O)C(=O)Nc1nc(-c2cc(OC)c(OC)c(OC)c2)cs1	–	ED50 [8]: 14.5 mg/kg
CCOC(=O)C(=O)Nc1ccc(-c2csc(NC(=O)C(=O)OCC)n2)cc1	> 30	–

Structure (SMILES)	ED50 [1] [mg/kg]	other results
COc1ccc(OC)c(-c2csc(NC(=O)C(=O)O)n2)c1.NCCO	~7	ED50 [2]: ~0.3 mg/kg
NC(=O)C(=O)Nc1nc(-c2ccccc2)cs1	–	ED50 [9]: ~1 mg/kg
CCOC(=O)C(=O)Nc1nc(-c2ccco2)cs1	–	ED50 [10]: 2.2 mg/kg
NCCO.NCCO.O=C(O)C(=O)Nc1ccc(-c2csc(NC(=O)C(=O)O)n2)cc1	> 10	–
CCOC(=O)C(=O)Nc1nc(-c2cccnc2)cs1	~10	–
CCOC(=O)C(=O)Nc1nc(-c2c(C)cc(C)cc2O)cs1	~10	–
COc1cc(-c2csc(NC(=O)C(=O)O)n2)cc(OC)c1OC.NCCO	–	ED50 [2]: 1 mg/kg; ED50 [11]: 5.8 mg/kg
NC(=O)C(=O)Nc1nc(-c2ccc3c(c2)OCCO3)cs1	> 30	–
NC(=O)C(=O)Nc1nc(-c2ccc3c(c2)CCCC3)cs1	> 10	–
COc1ccc(-c2csc(NC(=O)C(=O)O)n2)cc1OC	–	ED50 [12]: 1.48 mg/kg
CCOC(=O)C(=O)Nc1nc(-c2ccc(F)cc2)cs1	> 10	–
CCOC(=O)C(=O)Nc1nc(-c2ccc3c(c2)N(C(C)=O)c2ccccc2S3)cs1	> 10	–
CCOC(=O)C(=O)Nc1nc(-c2ccc3c(c2)CCCC3)cs1	> 10	–
CCOC(=O)C(=O)Nc1nc(-c2ccncc2)cs1	–	ED50 [13]: 1.2 mg/kg
CCOC(=O)C(=O)Nc1nc(-c2ccc3c(c2)Sc2ccccc2S3)cs1	> 10	–
Cc1sc(NC(=O)C(=O)O)nc1-c1ccc2c(c1)OCCO2	–	ED50 [14]: 0.5 mg/kg
O=C(O)C(=O)Nc1nc(-c2ccc(-c3ccccc3)cc2O)cs1	> 30	–
CCOC(=O)C(=O)Nc1nc(-c2ccc(-c3ccccc3)cc2O)cs1	> 10	–
CCOC(=O)C(=O)Nc1nc(-c2ccc(OC)cc2OC)cs1	> 30	–
CCOC(=O)C(=O)Nc1nc(-c2cc(OC)c(O)c(OC)c2)cs1	~10	–
